Experiments:
[1] = Drug uptake in nucleus of C57BL/6J mouse liver at 3 mg/kg, sc after 24 hrs by confocal microscopic analysis; format: ADME, organism-based; set-up: dose 3 mg/kg, route subcutaneous; conditions: in vivo
Procedure, shortened: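 Male C57BL/6J mice, 2 per group, injected with 50 nmol (~3 mg/kg) of fluorescein-conjugated polyamide and sacrificed 24 h later. Liver fixed in 10% formalin for 48 h, cryoprotected in 15% then 30% sucrose, and frozen. Nuclear fluorescence assessed by confocal microscopy in 10 μm sections.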

[2] = Drug uptake in human LNCAP cell nucleus at 2 uM after 24 hrs by confocal microscopic analysis; format: ADME, cell-based
Procedure, shortened: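 LNCaP cells incubated 24 h with 2 μM of the fluorescein-conjugated polyamide. Nuclear localization imaged by confocal microscopy.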

[3] = Metabolic stability in mouse liver microsomes after 1 hr by LC/MS/MS analysis; format: ADME, Microsome; conditions: read-out: Stability
Procedure, shortened: (§1)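 Compound incubated at 37 °C for 60 min with 1 mg/mL human or mouse liver microsomes in 100 mM KH2PO4, 3 mM MgCl2, pH 7.4, with 2 mM NADPH or without it. Stopped with ice-cold methanol, then precipitate removed. Analyzed by LC/MS/MS as % remaining versus time zero. Duplicates.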

[4] = system: Mus musculus; experiment: Acute toxicity in C57BL/6J mouse assessed as mild lymphoid apoptosis in white pulp of spleen at 10 mg/kg, sc after 9 days; format: organism-based; set-up: dose 10 mg/kg, route subcutaneous; conditions: in vivo, 216 h
Procedure, shortened: (§2)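 Male C57BL/6J mice, 8 weeks old, received a single sc dose (1, 3 or 10 mg/kg in 25% DMSO/saline, n = 4 per group) and were sacrificed after 9 days. Two representative animals per group were fixed in 10% formalin. Cecum, duodenum, heart, ileum, kidney, liver, lung, pancreas, spleen and stomach were examined blind by a veterinary pathologist and lesions graded mild, moderate or severe.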

[5] = system: Mus musculus; experiment: Acute toxicity in C57BL/6J mouse assessed as lesions in lungs at 1 to 10 mg/kg, sc after 9 days; format: organism-based; set-up: dose 1-10 mg/kg, route subcutaneous; conditions: in vivo, 216 h; procedure, shortened: as §2
[6] = system: Mus musculus; experiment: Acute toxicity in C57BL/6J mouse assessed as diffuse hepatocellular necrosis and apoptosis at 10 mg/kg, sc after 9 days; conditions: in vivo, 216 h
[7] = system: Mus musculus; experiment: Toxicity in C57BL/6J mouse assessed as morbidity at 1 mg/kg, sc administered every 3 days for a cycle of 3 injections; format: organism-based; set-up: dose 1 mg/kg, route subcutaneous; conditions: in vivo, 72 h
Procedure, shortened: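 Male C57BL/6J mice, 3 per group, given 1 mg/kg sc every 3 days. Weight recorded on injection days. Watched for signs of duress. Humane end point was visible duress or weight loss over 15% of starting body weight.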

[8] = system: Mus musculus; experiment: Acute toxicity in C57BL/6J mouse assessed as acute morbidity at 10 mg/kg, sc after 9 days; format: organism-based; set-up: dose 10 mg/kg, route subcutaneous; conditions: in vivo, 216 h
Procedure, shortened: (§3)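 Male C57BL/6J mice, 8 weeks old, were acclimated 3 days and then given a single sc injection of 1, 3 or 10 mg/kg in 25% DMSO/saline vehicle (up to 200 μL), n = 4 per group. Weight, behaviour and appearance were monitored daily for 9 days before sacrifice. The humane end point was visible duress or weight loss over 15% of the original.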

[9] = system: Mus musculus; experiment: Acute toxicity in C57BL/6J mouse assessed as lesions in pancreas at 1 to 10 mg/kg, sc after 9 days; format: organism-based; set-up: dose 1-10 mg/kg, route subcutaneous; conditions: in vivo, 216 h; procedure, shortened: as §2
[10] = system: Mus musculus; experiment: Acute toxicity in C57BL/6J mouse assessed as diffuse hepatocellular necrosis and apoptosis at 10 mg/kg, sc after 9 days; format: organism-based; set-up: dose 10 mg/kg, route subcutaneous; conditions: in vivo, 216 h; procedure, shortened: as §2
[11] = system: Mus musculus; experiment: Acute toxicity in C57BL/6J mouse assessed as moderate atypical tubular regeneration in kidney at 3 mg/kg, sc after 9 days; format: organism-based; set-up: dose 3 mg/kg, route subcutaneous; conditions: in vivo, 216 h; procedure, shortened: as §2
[12] = system: Mus musculus; experiment: Toxicity in C57BL/6J mouse assessed as weight loss at 1 mg/kg, sc administered every 3 days for a cycle of 3 injections; format: organism-based; set-up: dose 1 mg/kg, route subcutaneous; conditions: in vivo, 72 h
Procedure, shortened: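 8-week-old male C57BL/6J mice, acclimated 3 days, groups of three, dosed sc in 25% DMSO/saline vehicle once every 3 days, sacrificed 2 days after the last injection. Body weight recorded on injection days and at end point; humane end point set at visible duress or >15% loss of original body weight.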

[13] = Metabolic stability in mouse liver microsomes after 1 hr by LC/MS/MS analysis in presence of NADPH; format: ADME, Microsome; conditions: read-out: Stability; procedure, shortened: as §1
[14] = system: Mus musculus; experiment: Toxicity in C57BL/6J mouse assessed as karyomegaly in kidney at 1 mg/kg, sc administered every 3 days for a cycle of 3 injections measured 2 days post last injection; format: organism-based; set-up: dose 1 mg/kg, route subcutaneous; conditions: in vivo, 48 h
Procedure, shortened: (§4)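 Male C57BL/6J mice, 8 weeks old, given 1 mg/kg sc every 3 days for three injections and sacrificed 2 days after the last one. Two mice per group fixed in 10% formalin. A veterinary pathologist, blinded, examined cecum, duodenum, heart, ileum, kidney, liver, lung, pancreas, spleen and stomach. Lesions graded mild, moderate or severe.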

[15] = system: Mus musculus; experiment: Toxicity in C57BL/6J mouse assessed as mild tubular attenuation in kidney at 1 mg/kg, sc administered every 3 days for a cycle of 3 injections measured 2 days post last injection; format: organism-based; set-up: dose 1 mg/kg, route subcutaneous; conditions: in vivo, 48 h; procedure, shortened: as §4
[16] = Metabolic stability in human liver microsomes after 1 hr by LC/MS/MS analysis in presence of NADPH; format: ADME, Microsome; conditions: read-out: Stability; procedure, shortened: as §1
[17] = system: Mus musculus; experiment: Toxicity in C57BL/6J mouse assessed as mild multifocal hepatocellular necrosis and apoptosis in liver at 1 mg/kg, sc administered every 3 days for a cycle of 3 injections measured 2 days post last injection; format: organism-based; set-up: dose 1 mg/kg, route subcutaneous; conditions: in vivo, 48 h; procedure, shortened: as §4
[18] = system: Mus musculus; experiment: Acute toxicity in C57BL/6J mouse assessed as lesions in heart at 1 to 10 mg/kg, sc after 9 days; format: organism-based; set-up: dose 1-10 mg/kg, route subcutaneous; conditions: in vivo, 216 h; procedure, shortened: as §2
[19] = Metabolic stability in human liver microsomes after 1 hr by LC/MS/MS analysis; format: ADME, Microsome; conditions: read-out: Stability; procedure, shortened: as §1
[20] = system: Mus musculus; experiment: Acute toxicity in C57BL/6J mouse assessed as lesions in stomach at 1 to 10 mg/kg, sc after 9 days; format: organism-based; set-up: dose 1-10 mg/kg, route subcutaneous; conditions: in vivo, 216 h; procedure, shortened: as §2
[21] = system: Mus musculus; experiment: Toxicity in C57BL/6J mouse assessed as epithelial necrosis and apoptosis in kidney at 1 mg/kg, sc administered every 3 days for a cycle of 3 injections measured 2 days post last injection; format: organism-based; set-up: dose 1 mg/kg, route subcutaneous; conditions: in vivo, 48 h; procedure, shortened: as §4
[22] = system: Mus musculus; experiment: Acute toxicity in C57BL/6J mouse assessed as lesions in GI tract at 1 to 10 mg/kg, sc after 9 days; format: organism-based, Gastrointestinal tract; set-up: dose 1-10 mg/kg, route subcutaneous; conditions: in vivo, 216 h; procedure, shortened: as §2
[23] = system: Mus musculus; experiment: Acute toxicity in C57BL/6J mouse assessed as tubular epithelial necrosis and apoptosis in kidney at 3 mg/kg, sc after 9 days; format: organism-based; set-up: dose 3 mg/kg, route subcutaneous; conditions: in vivo, 216 h; procedure, shortened: as §2
[24] = system: Mus musculus; experiment: Acute toxicity in C57BL/6J mouse assessed as weight loss at 10 mg/kg, sc after 9 days; format: organism-based; set-up: dose 10 mg/kg, route subcutaneous; conditions: in vivo, 216 h; procedure, shortened: as §3

CC(=O)N[C@H](CCNC(=O)c1cc(NC(=O)c2cc(NC(=O)c3cc(NC(=O)c4nccn4C)cn3C)cn2C)cn1C)C(=O)Nc1cn(C)c(C(=O)Nc2cc(C(=O)Nc3cc(C(=O)Nc4cc(C(=O)NCCCN(C)CCCNC(=S)Nc5ccc(-c6c7ccc(=O)cc-7oc7cc(O)ccc67)c(C(=O)O)c5)n(C)c4)n(C)c3)n(C)c2)n1
Active: Drug uptake [1] | Drug uptake [2]

CN(CCCNC(=O)c1cc(NC(=O)c2cc(NC(=O)c3cc(NC(=O)c4nc(NC(=O)[C@H](N)CCNC(=O)c5cc(NC(=O)c6cc(NC(=O)c7cc(NC(=O)c8nccn8C)cn7C)cn6C)cn5C)cn4C)cn3C)cn2C)cn1C)CCCNC(=S)Nc1ccc(-c2c3ccc(=O)cc-3oc3cc(O)ccc23)c(C(=O)O)c1
Active: Drug uptake [2]

CN(CCCNC(=O)c1cccc(C(=O)O)c1)CCCNC(=O)c1cc(NC(=O)c2cc(NC(=O)c3cc(NC(=O)c4nc(NC(=O)C[C@@H](N)CNC(=O)c5cc(NC(=O)c6cc(NC(=O)c7cc(NC(=O)c8nccn8C)cn7C)cn6C)cn5C)cn4C)cn3C)cn2C)cn1C
> 90%: remaining at 1 h [3] | remaining at 1 h [13] | remaining at 1 h [16] | remaining at 1 h [19]
Non-toxic: Activity [5] | Activity [7] | Activity [9] | Activity [12] | Activity [18] | Activity [20] | Activity [22]
Toxic: Activity [4] | Activity [6] | Activity [8] | Activity [10] | Activity [11] | Activity [14] | Activity [15] | Activity [17] | Activity [21] | Activity [23] | Activity [24]
